From ChEMBL document CHEMBL1275448, “Identification of a novel multidrug efflux pump of Mycobacterium tuberculosis” (2008)
Converted amounts (≈) assume the structure as drawn.

Columns and labels:
Type in all cases: functional
[1] = test system: Mycolicibacterium smegmatis; test: Antimicrobial activity against Mycobacterium smegmatis overexpressing rv0194 gene by microplate Alamar blue assay
Procedure, shortened: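 M. smegmatis SMR5 carried either control plasmid pMS2 or rv0194 expression vector pML655. Cells were grown at 37°C in Middlebrook 7H9 with 0.2% glycerol and 0.05% Tween 80, then tested by microplate Alamar blue assay. MIC was the lowest antibiotic concentration reducing culture viability by ≥90%, read by fluorescence (ex 530/em 590 nm, room temperature).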

[2] = test system: Mycolicibacterium smegmatis; test: Resistance factor, ratio of MIC for Mycobacterium smegmatis overexpressing rv0194 gene to MIC for wild-type Mycobacterium smegmatis SMR5
Procedure, shortened: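 Resistance factor is the MABA MIC for M. smegmatis expressing rv0194 divided by the MIC for wild-type SMR5. MIC was the lowest concentration giving ≥90% viability reduction by fluorescence (ex 530/em 590 nm).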

[3] = test system: Mycobacterium tuberculosis variant bovis BCG; test: Antimicrobial activity against Mycobacterium bovis BCG ML1034 by microplate Alamar blue assay
Procedure, shortened: (§1)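 Whole-cell M. bovis BCG (Institut Pasteur) MABA; mutants carried IS1096::Km insertions. Growth was in Middlebrook 7H9 with 0.2% glycerol, 0.05% Tween 80 and 10% OADC. Final drug ranges: ampicillin 62.5–2,000 μg/ml, vancomycin 1.25–40 μg/ml, streptomycin 0.25–8 μg/ml, chloramphenicol 4–128 μg/ml, tetracycline 0.5–16 μg/ml. MIC was the lowest concentration cutting viability ≥90%, read by fluorescence (ex 530/em 590 nm, room temperature).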

[4] = test system: Mycobacterium tuberculosis variant bovis BCG; test: Antimicrobial activity against Mycobacterium bovis BCG ML1050 carrying transposon IS1096::Km inserted at +41bp of bcg2827 gene by microplate Alamar blue assay; procedure, shortened: as §1
[5] = test system: Mycobacterium tuberculosis variant bovis BCG; test: Antimicrobial activity against Mycobacterium bovis BCG ML1053 carrying transposon IS1096::Km inserted at +271bp of bcg2326c gene by microplate Alamar blue assay; procedure, shortened: as §1
[6] = test system: Mycobacterium tuberculosis variant bovis BCG; test: Antimicrobial activity against Mycobacterium bovis BCG ML1062 carrying transposon IS1096::Km inserted at -18bp of pks11 gene by microplate Alamar blue assay; procedure, shortened: as §1
[7] = test system: Mycobacterium tuberculosis variant bovis BCG; test: Antimicrobial activity against Mycobacterium bovis BCG ML1052 carrying transposon IS1096::Km inserted at +78bp of bcg2824 gene by microplate Alamar blue assay; procedure, shortened: as §1
[8] = test system: Mycobacterium tuberculosis variant bovis BCG; test: Antimicrobial activity against Mycobacterium bovis BCG ML1038 carrying transposon IS1096::Km inserted at +78bp of bcg2735 gene by microplate Alamar blue assay; procedure, shortened: as §1
[9] = test system: Mycobacterium tuberculosis variant bovis BCG; test: Antimicrobial activity against Mycobacterium bovis BCG ML1064 carrying transposon IS1096::Km inserted at +569bp of lppB gene by microplate Alamar blue assay; procedure, shortened: as §1
[10] = test system: Mycobacterium tuberculosis variant bovis BCG; test: Antimicrobial activity against Mycobacterium bovis BCG ML1010 carrying transposon IS1096::Km inserted at +43bp of ppe gene by microplate Alamar blue assay; procedure, shortened: as §1
[11] = test system: Mycobacterium tuberculosis variant bovis BCG; test: Antimicrobial activity against Mycobacterium bovis BCG ML1030 carrying transposon IS1096::Km inserted at +849bp of bcg1988c gene by microplate Alamar blue assay; procedure, shortened: as §1
[12] = test system: Mycobacterium tuberculosis variant bovis BCG; test: Antimicrobial activity against Mycobacterium bovis BCG ML1048 carrying transposon IS1096::Km inserted at +519bp of bcg1567c gene by microplate Alamar blue assay; procedure, shortened: as §1
[13] = test system: Mycobacterium tuberculosis variant bovis BCG; test: Antimicrobial activity against Mycobacterium bovis BCG ML1013 carrying transposon IS1096::Km inserted at +923bp of cpsY gene by microplate Alamar blue assay; procedure, shortened: as §1
[14] = test system: Mycobacterium tuberculosis variant bovis BCG; test: Antimicrobial activity against Mycobacterium bovis BCG ML1041 carrying transposon IS1096::Km inserted at +1707bp of ppe24 gene by microplate Alamar blue assay; procedure, shortened: as §1
[15] = test system: Mycobacterium tuberculosis variant bovis BCG; test: Antimicrobial activity against Mycobacterium bovis BCG ML1058 carrying transposon IS1096::Km inserted at +320bp of lprR gene by microplate Alamar blue assay; procedure, shortened: as §1
[16] = test system: Mycobacterium tuberculosis variant bovis BCG; test: Antimicrobial activity against Mycobacterium bovis BCG ML1051 carrying transposon IS1096::Km inserted at -420bp of bcg2965 gene by microplate Alamar blue assay; procedure, shortened: as §1
[17] = test system: Mycobacterium tuberculosis variant bovis BCG; test: Antimicrobial activity against Mycobacterium bovis BCG ML1044 carrying transposon IS1096::Km inserted at -178bp of ppe33b gene by microplate Alamar blue assay; procedure, shortened: as §1
[18] = test system: Mycobacterium tuberculosis variant bovis BCG; test: Antimicrobial activity against Mycobacterium bovis BCG ML1060 carrying transposon IS1096::Km inserted at -206bp of fadD25/mmpL12 gene by microplate Alamar blue assay; procedure, shortened: as §1
[19] = test system: Mycobacterium tuberculosis variant bovis BCG; test: Antimicrobial activity against Mycobacterium bovis BCG ML1046 carrying transposon IS1096::Km inserted at +33bp of bcg2743 gene by microplate Alamar blue assay; procedure, shortened: as §1
[20] = test system: Mycobacterium tuberculosis variant bovis BCG; test: Antimicrobial activity against Mycobacterium bovis BCG ML1006 carrying transposon IS1096::Km inserted at +720bp of bcg3787 gene by microplate Alamar blue assay; procedure, shortened: as §1
[21] = test system: Mycobacterium tuberculosis variant bovis BCG; test: Antimicrobial activity against Mycobacterium bovis BCG ML1075 carrying transposon IS1096::Km inserted at +899bp of gca gene by microplate Alamar blue assay; procedure, shortened: as §1
[22] = test system: Mycobacterium tuberculosis variant bovis BCG; test: Antimicrobial activity against Mycobacterium bovis BCG ML1061 carrying transposon IS1096::Km inserted at +19bp of lppA gene by microplate Alamar blue assay; procedure, shortened: as §1
[23] = test system: Mycobacterium tuberculosis variant bovis BCG; test: Antimicrobial activity against Mycobacterium bovis BCG ML1042 carrying transposon IS1096::Km inserted at -509bp of bcg2123c/pe22 gene by microplate Alamar blue assay; procedure, shortened: as §1
[24] = test system: Mycobacterium tuberculosis variant bovis BCG; test: Antimicrobial activity against Mycobacterium bovis BCG ML1037 carrying transposon IS1096::Km inserted at +1765bp of bcg3693 gene by microplate Alamar blue assay; procedure, shortened: as §1
[25] = test system: Mycobacterium tuberculosis variant bovis BCG; test: Antimicrobial activity against Mycobacterium bovis BCG ML1069 carrying transposon IS1096::Km inserted at +205bp of gmhA gene by microplate Alamar blue assay; procedure, shortened: as §1
[26] = test system: Mycobacterium tuberculosis variant bovis BCG; test: Antimicrobial activity against Mycobacterium bovis BCG ML1036 carrying transposon IS1096::Km inserted at +277bp of agpS gene by microplate Alamar blue assay; procedure, shortened: as §1
[27] = test system: Mycobacterium tuberculosis variant bovis BCG; test: Antimicrobial activity against Mycobacterium bovis BCG ML1065 carrying transposon IS1096::Km inserted at +96bp of bcg0061 gene by microplate Alamar blue assay; procedure, shortened: as §1
[28] = test system: Mycobacterium tuberculosis variant bovis BCG; test: Antimicrobial activity against Mycobacterium bovis BCG ML1034 carrying transposon IS1096::Km inserted at -54bp of bcg0231 gene by microplate Alamar blue assay; procedure, shortened: as §1
[29] = test system: Mycobacterium tuberculosis variant bovis BCG; test: Antimicrobial activity against Mycobacterium bovis BCG ML1007 carrying transposon IS1096::Km inserted at +988bp of ppe53 gene by microplate Alamar blue assay; procedure, shortened: as §1
[30] = test system: Mycobacterium tuberculosis variant bovis BCG; test: Antimicrobial activity against Mycobacterium bovis BCG ML1040 carrying transposon IS1096::Km inserted at +1930bp of papA2 gene by microplate Alamar blue assay; procedure, shortened: as §1
[31] = test system: Mycobacterium tuberculosis variant bovis BCG; test: Antimicrobial activity against Mycobacterium bovis BCG ML1012 carrying transposon IS1096::Km inserted at +1255bp of bcg3960c gene by microplate Alamar blue assay; procedure, shortened: as §1
[32] = test system: Mycobacterium tuberculosis variant bovis BCG; test: Antimicrobial activity against Mycobacterium bovis BCG ML1029 carrying transposon IS1096::Km inserted at +524bp of bcg2734c gene by microplate Alamar blue assay; procedure, shortened: as §1
[33] = test system: Mycobacterium tuberculosis variant bovis BCG; test: Antimicrobial activity against Mycobacterium bovis BCG ML1025 carrying transposon IS1096::Km inserted at +435bp of bcg3145 gene by microplate Alamar blue assay; procedure, shortened: as §1
[34] = test system: Mycobacterium tuberculosis variant bovis BCG; test: Antimicrobial activity against Mycobacterium bovis BCG ML1047 carrying transposon IS1096::Km inserted at +544bp of fadD23 gene by microplate Alamar blue assay; procedure, shortened: as §1
[35] = test system: Mycobacterium tuberculosis variant bovis BCG; test: Antimicrobial activity against Mycobacterium bovis BCG ML1009 carrying transposon IS1096::Km inserted at +368bp of cyp121 gene by microplate Alamar blue assay; procedure, shortened: as §1

O=C(N[C@H](CO)[C@H](O)c1ccc([N+](=O)[O-])cc1)C(Cl)Cl [CHLORAMPHENICOL]
MIC [1]: 32 µg/mL (≈ 99 µM) | Ratio [2]: 1 | MIC [3]: 512 µg/mL (≈ 1580 µM)

CN[C@@H]1[C@H](O[C@H]2[C@H](O[C@H]3[C@H](O)[C@@H](O)[C@H](N=C(N)N)[C@@H](O)[C@@H]3N=C(N)N)O[C@@H](C)[C@]2(O)C=O)O[C@@H](CO)[C@H](O)[C@H]1O [STREPTOMYCIN]
MIC [3]: 16 µg/mL (≈ 27.5 µM)

CC[C@H]1OC(=O)[C@H](C)[C@@H](O[C@H]2C[C@@](C)(OC)[C@@H](O)[C@H](C)O2)[C@H](C)[C@@H](O[C@@H]2O[C@H](C)C[C@H](N(C)C)[C@H]2O)[C@](C)(O)C[C@@H](C)C(=O)[C@H](C)[C@@H](O)[C@]1(C)O [ERYTHROMYCIN]
MIC [1]: 10 µg/mL (≈ 13.6 µM) | Ratio [2]: 4

CN(C)[C@@H]1C(O)=C(C(N)=O)C(=O)[C@@]2(O)C(O)=C3C(=O)c4c(O)cccc4[C@@](C)(O)[C@H]3C[C@@H]12 [TETRACYCLINE]
MIC [1]: 0.3 µg/mL (≈ 0.675 µM) | Ratio [2]: 1 | MIC [3]: > 16 µg/mL

CN[C@H](CC(C)C)C(=O)N[C@H]1C(=O)N[C@@H](CC(N)=O)C(=O)N[C@H]2C(=O)N[C@H]3C(=O)N[C@H](C(=O)N[C@H](C(=O)O)c4cc(O)cc(O)c4-c4cc3ccc4O)[C@H](O)c3ccc(c(Cl)c3)Oc3cc2cc(c3O[C@@H]2O[C@H](CO)[C@@H](O)[C@H](O)[C@H]2O[C@H]2C[C@](C)(N)[C@H](O)[C@H](C)O2)Oc2ccc(cc2Cl)[C@H]1O [VANCOMYCIN]
MIC [1]: 2.5 µg/mL (≈ 1.73 µM) | Ratio [2]: 2 | MIC [3]: 20 µg/mL (≈ 13.8 µM)

CO[C@@H]1[C@@H](OC(N)=O)[C@@H](O)[C@H](Oc2ccc3c(O)c(NC(=O)c4ccc(O)c(CC=C(C)C)c4)c(=O)oc3c2C)OC1(C)C [NOVOBIOCIN]
MIC [1]: 8 µg/mL (≈ 13.1 µM) | Ratio [2]: 2

CC1(C)S[C@@H]2[C@H](NC(=O)[C@H](N)c3ccccc3)C(=O)N2[C@H]1C(=O)O [AMPICILLIN]
MIC [4]: 2000 µg/mL (≈ 5720 µM) | MIC [5]: 2000 µg/mL (≈ 5720 µM) | MIC [6]: > 2000 µg/mL | MIC [7]: > 500 µg/mL | MIC [8]: 2000 µg/mL (≈ 5720 µM) | MIC [1]: 250 µg/mL (≈ 715 µM) | Ratio [2]: 2 | MIC [9]: 2000 µg/mL (≈ 5720 µM) | MIC [10]: 500 µg/mL (≈ 1430 µM) | MIC [11]: 2000 µg/mL (≈ 5720 µM) | MIC [12]: 250 µg/mL (≈ 715 µM) | MIC [13]: 2000 µg/mL (≈ 5720 µM) | MIC [14]: > 2000 µg/mL | MIC [15]: 2000 µg/mL (≈ 5720 µM) | MIC [16]: > 500 µg/mL | MIC [17]: 250 µg/mL (≈ 715 µM) | MIC [18]: 250 µg/mL (≈ 715 µM) | MIC [3]: 2000 µg/mL (≈ 5720 µM) | MIC [19]: 500 µg/mL (≈ 1430 µM) | MIC [20]: 2000 µg/mL (≈ 5720 µM) | MIC [21]: 2000 µg/mL (≈ 5720 µM) | MIC [22]: > 2000 µg/mL | MIC [23]: 500 µg/mL (≈ 1430 µM) | MIC [24]: 250 µg/mL (≈ 715 µM) | MIC [25]: 2000 µg/mL (≈ 5720 µM) | MIC [26]: 250 µg/mL (≈ 715 µM) | MIC [27]: > 2000 µg/mL | MIC [28]: 2000 µg/mL (≈ 5720 µM) | MIC [29]: 2000 µg/mL (≈ 5720 µM) | MIC [30]: 2000 µg/mL (≈ 5720 µM) | MIC [31]: > 2000 µg/mL | MIC [32]: > 2000 µg/mL | MIC [33]: 250 µg/mL (≈ 715 µM) | MIC [34]: 2000 µg/mL (≈ 5720 µM) | MIC [35]: 2000 µg/mL (≈ 5720 µM)
